Measurements gathered from unrelated publications.
Compare with care: the assays were run in different laboratories.
Target: Serine/threonine-protein kinase 32B (STK32B, Homo sapiens, UniProt Q9NY57)

SMILES | test | setting | remaining binding [%]
O=C(NCCCN1CCOCC1)c1ccc(Nc2ncc(Cl)c(-c3ccc(Cl)s3)n2)cc1 | binding, competition with immobilised ligand | 1 µM | 100
CNC(=O)[C@@H]1CC[C@@H](n2c(-c3ccc4cnccc4c3)nc3ccc(C(=O)NCc4cccc(C(N)=O)c4)cc32)C1 | binding, competition with immobilised ligand | 1 µM | 100
C[C@H]1CCN(c2nccc(-c3cnn4ncccc34)n2)C1 | binding | 1 µM | 100
C[C@@H](c1ccc(-n2cnc3c(N)ncnc32)cc1)N1CCc2nn(C)c(Cc3ccccc3)c2C1=O | binding, competition with immobilised ligand | 0.1 µM | 99
F[C@@H]1CCN(c2nccc(-c3cnn4ncccc34)n2)C1 | binding | 1 µM | 100
FC(F)(F)c1ccc2c(c1)nc(-c1cccnc1)n2C1CC1 | cell-free assay, competition with immobilised ligand | 1 µM | 100
COc1ncc2cc3ccccc3nc2c1C#N | cell-free assay, competition with immobilised ligand | 5 µM | 84
CN(C)c1nccc(-c2cnc3ncccn23)n1 | binding | 1 µM | 88
O=C(Nc1cnc(Oc2ccc(F)cc2)nc1)N1CCc2ncccc2[C@@H]1c1ccc(F)cc1 | cell-free assay, competition with immobilised ligand | 1 µM | 87
CC1CCCN1c1nccc(-c2cnn3ncccc23)n1 (stereo not drawn) | binding | 1 µM | 100
C[C@H](c1cccc(C#N)c1)n1cc(Cl)cc(C(N)=O)c1=N | cell-free assay, competition with immobilised ligand | 1 µM | 100
O=C(c1ccc(Nc2nccc(-c3cc4ccccc4s3)n2)cc1)N1CCC(N2CCCC2)CC1 | binding, competition with immobilised ligand | 1 µM | 100
CNC(=O)c1ccc(Nc2ncc(C(F)(F)F)c(NCc3nccnc3N(C)S(C)(=O)=O)n2)cc1 | cell-free assay, competition with immobilised ligand | 0.1 µM | 97
c1cnn2ncc(-c3ccnc(N4CCC45COC5)n3)c2c1 | binding | 1 µM | 93
O=C(NCCCC1CCCCC1)c1ccc(CNC(=O)c2cnn(-c3ccccc3)c2C(F)(F)F)cc1 | cell-free assay, competition with immobilised ligand | 0.1 µM | 100
O=C(NCC1CCOCC1)c1n[nH]cc1NC(=O)c1c(F)cccc1F | binding, competition with immobilised ligand | 1 µM | 77
O=C1NC(c2ccccn2)Sc2ccccc21 (stereo not drawn) | cell-free assay, competition with immobilised ligand | 1 µM | 100
FC(F)(F)Oc1cccc(-c2cnc3ccc(-c4ccncc4)nn23)c1 | binding, competition with immobilised ligand | 5 µM | 97
N[C@@H]1CCN(c2nccc(-c3cnn4ncccc34)n2)C1 | binding | 1 µM | 96
Cc1cnc(Nc2ccc(C(=O)N3CCC(N4CCCC4)CC3)cc2)nc1-c1cc2ccccc2s1 | binding, competition with immobilised ligand | 1 µM | 100
COc1cnc(Nc2cccc(S(N)(=O)=O)c2)nc1N1CCN(c2ccccc2)CC1 | binding, competition with immobilised ligand | 1 µM | 100
